pIC50: −log10 of the molar value.
Legend:
[1] = Stability assessed as nitric oxide release in 0.1 M phosphate buffer at pH 7.4 at 100 to 150 nM measured per mole in presence of glutathione by chemiluminescence analysis; assay type: physicochemical
[2] = Chemical stability assessed as half life in 0.1 M phosphate buffer at 33 uM at pH 7.4 in presence of glutathione; assay type: physicochemical; conditions: gsh, pH 7.4, 33 µM
[3] = biological target: Glutathione S-transferase P (Homo sapiens) (UniProt P09211); assay: Specific activity of human Glutathione S-transferase P at 50 uM by spectrophotometric analysis in presence of glutathione
Sequence of Glutathione S-transferase P (Homo sapiens) (P09211 2-210 limits assumed): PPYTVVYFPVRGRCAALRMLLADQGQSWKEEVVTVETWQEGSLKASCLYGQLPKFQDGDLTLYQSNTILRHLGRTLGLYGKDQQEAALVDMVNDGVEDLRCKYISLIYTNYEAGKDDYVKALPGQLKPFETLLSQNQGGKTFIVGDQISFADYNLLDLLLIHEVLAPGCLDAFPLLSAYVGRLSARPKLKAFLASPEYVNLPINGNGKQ
Method in brief: (§1)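 Reaction of 1 mL held 0.1 M phosphate buffer pH 7.4, 1 mM GSH, 50 μM compound and a catalytic amount of GST. GSTA1-1 and GSTM1-1 were purified recombinant enzymes; GSTP1-1 was purified in-house. Enzymes were first checked for activity with CDNB. Reaction started by adding compound, and the absorbance decrease at its maximum was followed at 37 °C. Specific activity came from the change in extinction coefficient.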

[4] = biological target: Glutathione S-transferase P (Homo sapiens) (UniProt P09211); assay: Specific activity of human Glutathione S-transferase P at 50 uM by spectrophotometric analysis in presence of glutathione relative to O2-(2,4-dinitrophenyl) 1-[(4-ethoxycarbonyl)piperazin-1-yl]diazen-1-ium-1,2-diolate; method in brief: as §1
[5] = biological target: T1, Glutathione S-transferase A1 (Homo sapiens) (UniProt P08263); assay: Specific activity of human recombinant Glutathione S-transferase A1 at 50 uM by spectrophotometric analysis in presence of glutathione; method in brief: as §1
T1 sequence (whole entry): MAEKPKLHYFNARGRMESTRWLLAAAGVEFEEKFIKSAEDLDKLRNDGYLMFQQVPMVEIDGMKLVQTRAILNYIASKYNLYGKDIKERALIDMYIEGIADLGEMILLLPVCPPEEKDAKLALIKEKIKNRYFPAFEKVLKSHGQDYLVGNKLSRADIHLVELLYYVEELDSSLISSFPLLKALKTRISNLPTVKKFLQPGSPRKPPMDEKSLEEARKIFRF

[6] = biological target: T1, Glutathione S-transferase A1 (Homo sapiens); assay: Specific activity of human recombinant Glutathione S-transferase A1 at 50 uM by spectrophotometric analysis in presence of glutathione relative to O2-(2,4-dinitrophenyl) 1-[(4-ethoxycarbonyl)piperazin-1-yl]diazen-1-ium-1,2-diolate; method in brief: as §1
[7] = biological target: T2, Glutathione S-transferase Mu 1 (Homo sapiens) (UniProt P09488); assay: Specific activity of human recombinant Glutathione S-transferase Mu 1 at 50 uM by spectrophotometric analysis in presence of glutathione; method in brief: as §1
T2 sequence (whole entry): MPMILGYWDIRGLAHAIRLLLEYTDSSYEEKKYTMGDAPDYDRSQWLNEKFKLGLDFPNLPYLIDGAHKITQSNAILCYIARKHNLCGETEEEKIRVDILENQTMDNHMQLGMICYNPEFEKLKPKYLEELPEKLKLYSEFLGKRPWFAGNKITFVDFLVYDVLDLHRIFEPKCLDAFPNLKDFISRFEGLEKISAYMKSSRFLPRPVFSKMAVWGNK

[8] = biological target: T2, Glutathione S-transferase Mu 1 (Homo sapiens); assay: Specific activity of human recombinant Glutathione S-transferase Mu 1 at 50 uM by spectrophotometric analysis in presence of glutathione relative to O2-(2,4-dinitrophenyl) 1-[(4-ethoxycarbonyl)piperazin-1-yl]diazen-1-ium-1,2-diolate; method in brief: as §1
HL-60 = assay: Antiproliferative activity against human HL-60 cells after 72 hrs by MTT assay; assay type: functional, cell-based; conditions: HL-60, 72 h
Method in brief: (§2)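 MTT (CellTiter 96) proliferation assay. Seeded at 10⁴ per well and grown 24 h, then given rising compound concentrations in PBS (from 10 mM DMSO stocks) for 72 h. Six repeats per concentration, at least two independent experiments; IC50 reported.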

U-937 = assay: Antiproliferative activity against human U937 cells after 72 hrs by MTT assay; assay type: functional, cell-based; conditions: U-937, 72 h
Method in brief: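 Cells seeded at 10⁴ per well and grown 24 h, then exposed 72 h to increasing drug concentrations diluted in PBS from 10 mM DMSO stocks. Growth read by MTT assay. Six repeats per concentration, at least two independent experiments; IC50 reported.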

[9] = Antiproliferative activity against human H441 cells after 72 hrs by MTT assay; assay type: functional, cell-based; conditions: NCI-H441, 72 h
A549 = assay: Antiproliferative activity against human A549 cells after 72 hrs by MTT assay; assay type: functional, cell-based; conditions: A549, 72 h; method in brief: as §2
[10] = Antiproliferative activity against human HCT 116 cells after 72 hrs by MTT assay; assay type: functional, cell-based; conditions: HCT-116, 72 h
HCT-15 = assay: Antiproliferative activity against human HCT-15 cells after 72 hrs by MTT assay; assay type: functional, cell-based; conditions: HCT-15, 72 h
OVCAR-3 = assay: Antiproliferative activity against human OVCAR-3 cells after 72 hrs by MTT assay; assay type: functional, cell-based; conditions: OVCAR-3, 72 h
PC-3 = assay: Antiproliferative activity against human PC-3 cells after 72 hrs by MTT assay; assay type: functional, cell-based; conditions: PC-3, 72 h; method in brief: as §2
[11] = Antiproliferative activity against human H1395 cells after 72 hrs by MTT assay; assay type: functional, cell-based; conditions: NCI-H1395, 72 h
[12] = Antiproliferative activity against human H838 cells after 72 hrs by MTT assay; assay type: functional, cell-based; conditions: NCI-H838, 72 h
HT-29 = assay: Antiproliferative activity against human HT-29 cells after 72 hrs by MTT assay; assay type: functional, cell-based; conditions: HT-29, 72 h
Caco-2 = assay: Antiproliferative activity against human Caco-2 cells after 72 hrs by MTT assay; assay type: functional, cell-based; conditions: Caco-2, 72 h
OVCAR-5 = assay: Antiproliferative activity against human OVCAR5 cells after 72 hrs by MTT assay; assay type: functional, cell-based; conditions: OVCAR-5, 72 h
TK-10 = assay: Antiproliferative activity against human TK-10 cells after 72 hrs by MTT assay; assay type: functional, cell-based; conditions: TK-10, 72 h
[13] = Antiproliferative activity against human 786O cells after 72 hrs by MTT assay; assay type: functional, cell-based; conditions: 786-0, 72 h
[14] = Antiproliferative activity against human UO-30 cells after 72 hrs by MTT assay; assay type: functional, cell-based; conditions: UO-30, 72 h
[15] = Antiproliferative activity against HREpC cells after 72 hrs by MTT assay; assay type: cell-based; conditions: Homo sapiens
Method in brief: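 Seeded at 10⁴ per well and grown 24 h before dosing. Compounds came from 10 mM DMSO stocks and were diluted in PBS to increasing concentrations. Exposure was 72 h, with MTT growth read-out. Six repeats per concentration, at least two independent experiments; IC50.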

[16] = Antiproliferative activity against human BJ-5ta cells after 72 hrs by MTT assay; assay type: cell-based; conditions: hTERT-BJ
Method in brief: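 10⁴ cells per well, allowed 24 h growth, then exposed 72 h to increasing concentrations added in PBS from 10 mM DMSO stocks. MTT proliferation read-out. Each concentration in six repeats, at least two independent experiments; IC50.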

| Compound | Activity [1] | Activity [3] | Activity [4] | Activity [5] | Activity [6] | Activity [7] | Activity [8] | pIC50 (HL-60) | pIC50 (U-937) | pIC50 [9] | pIC50 (A549) | pIC50 [10] | pIC50 (HCT-15) | pIC50 (PC-3) | further results |
| --- | --- | --- | --- | --- | --- | --- | --- | --- | --- | --- | --- | --- | --- | --- | --- |
| CCOC(=O)N1C(C)CN(/[N+]([O-])=N/Oc2ccc([N+](=O)[O-])cc2[N+](=O)[O-])CC1C (stereo unspecified) | 1.75 mol/mol | 1.17 µmol/min/mg | 0.86 | 70.3 µmol/min/mg | 1.06 | 172 µmol/min/mg | 1.36 | 5.33 | 5.31 | 5.09 | < 5.00 | 5.02 | 5.09 | < 5.00 | t1/2 [2]: 26 min; pIC50 (OVCAR-3): 5.31 |
| CCOC(=O)N1CCN(/[N+]([O-])=N/Oc2ccc([N+](=O)[O-])cc2[N+](=O)[O-])CC1C (stereo unspecified) |  | 1.15 µmol/min/mg | 0.85 | 55.5 µmol/min/mg | 0.84 | 112 µmol/min/mg | 0.89 |  |  |  |  |  |  |  |  |
| CCOC(=O)N1CC(C)N(/[N+]([O-])=N/Oc2ccc([N+](=O)[O-])cc2[N+](=O)[O-])CC1C (stereo unspecified) |  | 0.14 µmol/min/mg | 0.1 | 17.6 µmol/min/mg | 0.27 | 49 µmol/min/mg | 0.39 |  |  |  |  |  |  |  |  |
| CCOC(=O)N1CCN(/[N+]([O-])=N/Oc2ccc([N+](=O)[O-])cc2[N+](=O)[O-])CC1 | 1.7 mol/mol | 1.36 µmol/min/mg | 1 | 66.3 µmol/min/mg | 1 | 126 µmol/min/mg | 1 | 6.70 | 6.52 | 6.00 | 5.82 | 6.15 | 6.22 | 5.96 | pIC50 (OVCAR-3): 6.10; pIC50 [11]: 6.10; pIC50 [12]: 5.37; pIC50 (HT-29): 6.10; pIC50 (Caco-2): 5.59; pIC50 (OVCAR-5): 6.00; pIC50 (TK-10): 6.30; pIC50 [13]: 6.10; pIC50 [14]: 6.05; pIC50 [15]: 4.95; pIC50 [16]: 5.00 |
| CCOC(=O)N1CCCN(/[N+]([O-])=N/Oc2ccc([N+](=O)[O-])cc2[N+](=O)[O-])CC1 |  | 0.16 µmol/min/mg | 0.12 | 16.8 µmol/min/mg | 0.25 | 38 µmol/min/mg | 0.3 |  |  |  |  |  |  |  |  |
| CCOC(=O)N1CCN(/[N+]([O-])=N/Oc2ccc([N+](=O)[O-])cc2[N+](=O)[O-])C(C)C1 (stereo unspecified) |  | 0.88 µmol/min/mg | 0.65 | 47 µmol/min/mg | 0.71 | 110 µmol/min/mg | 0.87 |  |  |  |  |  |  |  |  |
| COC(=O)N1CCN(/[N+]([O-])=N/Oc2ccc([N+](=O)[O-])cc2[N+](=O)[O-])CC1 |  | 0.98 µmol/min/mg | 0.72 | 45.1 µmol/min/mg | 0.68 | 102 µmol/min/mg | 0.81 |  |  |  |  |  |  |  |  |
| CCCOC(=O)N1CCN(/[N+]([O-])=N/Oc2ccc([N+](=O)[O-])cc2[N+](=O)[O-])CC1 | 2 mol/mol | 1.2 µmol/min/mg | 0.88 | 59 µmol/min/mg | 0.89 | 126 µmol/min/mg | 1 | 5.85 | 6.15 | 5.62 | 5.62 | 5.82 | 5.89 | 5.70 | t1/2 [2]: 27 min |

From ChEMBL document CHEMBL1142542, “Synthesis, mechanistic studies, and anti-proliferative activity of glutathione/glutathione S-transferase-activated nitric oxide prodrugs” (Bioorg Med Chem, 2008)
